Results on 18 compounds are retold here after ChEMBL document CHEMBL1142259, “Design and synthesis of novel potent and selective integrin alphanubeta3 antagonists--novel synthetic routes to isoquinolinone, benzoxazinone, and quinazolinone acetates” (Bioorg Med Chem Lett, 2008).

One data set deals with Integrin alpha-V/beta-3 (Homo sapiens, UniProt P05106+P06756). The data set can be described thus: Displacement of vitronectin from integrin alphavbeta3 receptor. In kind it is protein-complex assay. In outline: (§1)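 Ligand displacement from the isolated integrin receptor: vitronectin for αvβ3 and fibrinogen for αIIbβ3. IC50 reported as the mean of three experiments. Intra-assay variation <10%; inter-assay variation < factor 2.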

The target of data set [1] is Integrin alpha-IIb/beta-3 (Homo sapiens, UniProt P05106+P08514). The data set can be described thus: Displacement of fibrinogen from integrin alpha2bbeta3 receptor. The data set is classed as protein-complex assay. In outline: as §1
A short description of data set [2]: Apparent permeability across human Caco-2 cells. In kind it is ADME, cell-based. In outline: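 Apparent permeability coefficient (Papp) measured in Caco-2 monolayers. n = 2, intra-assay variation <20%. Papp >2e-7 cm/s is classed as medium transport and >2e-6 cm/s as high transport.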
Data set [3] has as its target Integrin alpha-5/beta-1 (Homo sapiens) (UniProt P05556+P08648). The data set can be described thus: Inhibition of integrin alpha5beta1 receptor mediated cellular binding to fibronectin at 10 uM. The data set is classed as protein-complex assay.

Integrin alpha-V/beta-3, sequence (P05106 27-788 limits assumed): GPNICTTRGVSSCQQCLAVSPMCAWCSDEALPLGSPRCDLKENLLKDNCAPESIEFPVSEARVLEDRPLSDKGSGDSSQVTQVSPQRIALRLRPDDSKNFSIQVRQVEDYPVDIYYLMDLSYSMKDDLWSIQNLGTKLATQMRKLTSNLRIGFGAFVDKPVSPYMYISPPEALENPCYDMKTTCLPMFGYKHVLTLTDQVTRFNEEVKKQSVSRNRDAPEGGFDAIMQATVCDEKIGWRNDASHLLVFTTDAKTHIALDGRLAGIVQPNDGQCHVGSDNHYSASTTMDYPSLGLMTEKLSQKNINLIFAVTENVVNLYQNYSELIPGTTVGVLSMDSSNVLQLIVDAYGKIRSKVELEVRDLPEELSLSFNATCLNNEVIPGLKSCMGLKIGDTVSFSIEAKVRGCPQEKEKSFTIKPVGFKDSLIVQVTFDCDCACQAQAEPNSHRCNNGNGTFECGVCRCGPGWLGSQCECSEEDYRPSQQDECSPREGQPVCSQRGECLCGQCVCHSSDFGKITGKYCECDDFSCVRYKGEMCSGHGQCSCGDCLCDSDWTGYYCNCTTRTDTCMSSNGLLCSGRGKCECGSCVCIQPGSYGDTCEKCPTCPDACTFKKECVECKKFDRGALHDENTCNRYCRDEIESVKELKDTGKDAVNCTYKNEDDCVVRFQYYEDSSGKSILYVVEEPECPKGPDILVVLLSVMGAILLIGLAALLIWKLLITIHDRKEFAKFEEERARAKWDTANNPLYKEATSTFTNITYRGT
Integrin alpha-V/beta-3, sequence (P06756 31-889 limits assumed): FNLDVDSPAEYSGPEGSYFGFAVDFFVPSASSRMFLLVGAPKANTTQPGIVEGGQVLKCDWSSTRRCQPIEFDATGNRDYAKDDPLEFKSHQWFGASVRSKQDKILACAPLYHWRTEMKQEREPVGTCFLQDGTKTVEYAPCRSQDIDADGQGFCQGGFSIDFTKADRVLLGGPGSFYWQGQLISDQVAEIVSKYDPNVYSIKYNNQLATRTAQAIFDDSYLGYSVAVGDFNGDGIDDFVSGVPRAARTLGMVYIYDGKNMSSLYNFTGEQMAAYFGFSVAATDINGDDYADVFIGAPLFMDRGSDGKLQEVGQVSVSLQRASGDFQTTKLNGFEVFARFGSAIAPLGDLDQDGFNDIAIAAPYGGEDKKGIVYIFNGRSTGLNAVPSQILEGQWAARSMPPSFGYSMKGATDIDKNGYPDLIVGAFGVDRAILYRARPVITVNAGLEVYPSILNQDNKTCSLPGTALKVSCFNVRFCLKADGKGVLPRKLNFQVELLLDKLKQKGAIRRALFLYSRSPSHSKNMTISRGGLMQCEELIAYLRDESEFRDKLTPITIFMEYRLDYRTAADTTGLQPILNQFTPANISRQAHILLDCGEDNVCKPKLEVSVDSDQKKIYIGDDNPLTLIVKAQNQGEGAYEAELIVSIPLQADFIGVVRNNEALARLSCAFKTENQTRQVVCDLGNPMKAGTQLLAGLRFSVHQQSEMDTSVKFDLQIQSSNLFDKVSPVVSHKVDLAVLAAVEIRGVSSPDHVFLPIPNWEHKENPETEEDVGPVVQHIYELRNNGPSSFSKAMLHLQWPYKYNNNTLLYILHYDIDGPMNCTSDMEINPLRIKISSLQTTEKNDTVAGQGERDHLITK
Integrin alpha-V/beta-3, sequence (P06756 891-1048 limits assumed): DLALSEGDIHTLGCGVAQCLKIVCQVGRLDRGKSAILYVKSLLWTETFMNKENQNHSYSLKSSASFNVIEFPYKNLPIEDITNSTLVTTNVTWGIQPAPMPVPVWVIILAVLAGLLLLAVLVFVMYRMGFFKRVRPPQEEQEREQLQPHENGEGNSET
Integrin alpha-IIb/beta-3, sequence (P05106 27-788 limits assumed): as the sequence (P05106 27-788 limits assumed) above
Integrin alpha-IIb/beta-3, sequence (P08514 32-887 limits assumed): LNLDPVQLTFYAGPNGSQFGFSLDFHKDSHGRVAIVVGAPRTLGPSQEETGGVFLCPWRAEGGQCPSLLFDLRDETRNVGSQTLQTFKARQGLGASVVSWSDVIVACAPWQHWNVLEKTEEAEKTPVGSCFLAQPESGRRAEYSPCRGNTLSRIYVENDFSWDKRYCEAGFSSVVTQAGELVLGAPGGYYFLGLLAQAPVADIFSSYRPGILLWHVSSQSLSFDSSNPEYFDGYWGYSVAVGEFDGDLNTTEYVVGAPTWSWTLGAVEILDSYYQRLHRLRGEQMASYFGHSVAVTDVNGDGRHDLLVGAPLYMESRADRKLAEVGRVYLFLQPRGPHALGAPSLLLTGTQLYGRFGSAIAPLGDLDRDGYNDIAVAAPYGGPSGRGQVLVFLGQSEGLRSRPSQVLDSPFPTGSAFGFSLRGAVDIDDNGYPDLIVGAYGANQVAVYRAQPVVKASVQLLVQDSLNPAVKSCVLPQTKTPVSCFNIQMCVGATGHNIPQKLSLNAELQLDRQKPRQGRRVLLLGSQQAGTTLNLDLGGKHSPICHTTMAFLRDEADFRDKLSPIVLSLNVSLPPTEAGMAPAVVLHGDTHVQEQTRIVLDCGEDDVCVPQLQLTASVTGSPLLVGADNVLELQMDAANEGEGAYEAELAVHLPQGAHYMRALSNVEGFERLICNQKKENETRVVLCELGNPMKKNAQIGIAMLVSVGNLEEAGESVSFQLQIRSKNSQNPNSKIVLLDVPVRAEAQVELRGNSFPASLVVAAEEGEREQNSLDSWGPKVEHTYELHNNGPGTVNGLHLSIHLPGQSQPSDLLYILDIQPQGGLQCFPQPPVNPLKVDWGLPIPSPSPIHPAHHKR
Integrin alpha-IIb/beta-3, sequence (P08514 891-1039 limits assumed): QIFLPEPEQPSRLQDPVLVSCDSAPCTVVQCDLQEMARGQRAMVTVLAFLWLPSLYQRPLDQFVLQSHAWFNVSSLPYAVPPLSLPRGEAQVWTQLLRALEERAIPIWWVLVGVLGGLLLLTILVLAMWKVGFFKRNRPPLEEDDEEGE

`O=C(O)CC1CC(=O)N(CC(=O)NCC2CCC(Nc3nc4ccccc4[nH]3)CC2)c2ccccc21` (trans isomer) had a half-maximal inhibitory concentration (IC50) at Integrin alpha-V/beta-3 of 7.4 nM.

On Integrin alpha-V/beta-3, `O=C(O)CC1CCC(=O)N(CC(=O)NCC2CCC(Nc3nc4ccccc4[nH]3)CC2)c2ccccc21` (centres undefined) had an IC50 of 1.5 nM.

`O=C(O)CC1CCC(=O)N(CC(=O)NCc2ccc(Nc3nc4ccccc4[nH]3)cc2)c2ccccc21` (centres undefined) registered an IC50 at Integrin alpha-V/beta-3 of 4.4 nM.

Turning to `O=C(O)CC1CCN(CC(=O)NCc2ccc(Nc3nc4ccccc4[nH]3)cc2)C(=O)c2ccccc21` (centres undefined), the half-maximal inhibitory concentration (IC50) at Integrin alpha-V/beta-3 came to 122 nM.

As to `O=C(O)Cc1cc(=O)n(CC(=O)NCC2CCC(Nc3nc4ccccc4[nH]3)CC2)c2ccccc12` (centres undefined), the IC50 on Integrin alpha-V/beta-3 came out at 10 nM. This IC50 is about 12-fold lower than that of the compound before.

For `O=C(O)CC1CCN(CC(=O)NCC2CCC(Nc3nc4ccccc4[nH]3)CC2)C(=O)c2ccccc21` (centres undefined), the IC50 on Integrin alpha-V/beta-3 was 11 nM.

The compound `O=C(O)CC1NC(=O)N(CC(=O)NCc2ccc(Nc3nc4ccccc4[nH]3)cc2)c2ccccc21` (centres undefined) yielded an IC50 on Integrin alpha-V/beta-3 of 37 nM.

Turning to `O=C(O)CC1CN(CC(=O)NCC2CCC(Nc3nc4ccccc4[nH]3)CC2)C(=O)c2ccccc21` (trans isomer), on Integrin alpha-V/beta-3, the 50% inhibitory concentration (IC50) was found to be 10000 nM.

Regarding `O=C(O)CCc1cc(=O)n(CC(=O)NCC2CCC(Nc3nc4ccccc4[nH]3)CC2)c2ccccc12` (trans isomer), the IC50 on Integrin alpha-V/beta-3 worked out at 1000 nM.

Regarding `O=C(O)CCC1CC(=O)N(CC(=O)NCC2CCC(Nc3nc4ccccc4[nH]3)CC2)c2ccccc21` (centres undefined), the 50% inhibitory concentration (IC50) on Integrin alpha-V/beta-3 turned out to be 27 nM.

Compound `O=C(O)Cc1cc(=O)n(CC(=O)NCc2ccc(Nc3nc4ccccc4[nH]3)cc2)c2ccccc12` returned an IC50 at Integrin alpha-V/beta-3 of 50 nM.

Regarding `O=C(O)CC1OC(=O)N(CC(=O)NCc2ccc(Nc3nc4ccccc4[nH]3)cc2)c2ccccc21` (centres undefined), the IC50 was above 10000 nM in data set [1] and 4.2 nM on Integrin alpha-V/beta-3. Besides, the apparent permeability (Papp) in data set [2] stood at 3.48 ×10⁻⁶ cm/s. In data set [3], this compound showed an inhibition of 8%.

At Integrin alpha-V/beta-3, `O=C(O)CCc1cc(=O)n(CC(=O)NCc2ccc(Nc3nc4ccccc4[nH]3)cc2)c2ccccc12` came in with an IC50 of 500 nM. In other words, the sub-micromolar range.

Consider `O=C(O)CC1OC(=O)N(CC(=O)NCC2CCC(Nc3nc4ccccc4[nH]3)CC2)c2ccccc21` (centres undefined), for which the IC50 in data set [1] is above 10000 nM; on Integrin alpha-V/beta-3 it was 0.7 nM. Further, in data set [2], the Papp came to 3.23 ×10⁻⁶ cm/s. This compound also displayed an inhibition in data set [3] of 25%.

Take `O=C(O)CC1NC(=O)N(CC(=O)NCC2CCC(Nc3nc4ccccc4[nH]3)CC2)c2ccccc21` (trans isomer): the IC50 at Integrin alpha-V/beta-3 amounted to 13 nM.

Regarding `O=C(O)CC1CC(=O)N(CC(=O)NCc2ccc(Nc3nc4ccccc4[nH]3)cc2)c2ccccc21` (centres undefined), the IC50 on Integrin alpha-V/beta-3 was 50 nM.

Regarding `O=C(O)CC1CN(CC(=O)NCc2ccc(Nc3nc4ccccc4[nH]3)cc2)C(=O)c2ccccc21` (centres undefined), the IC50 at Integrin alpha-V/beta-3 is 10000 nM.

`O=C(O)CCC1CC(=O)N(CC(=O)NCc2ccc(Nc3nc4ccccc4[nH]3)cc2)c2ccccc21` (centres undefined): the IC50 on Integrin alpha-V/beta-3 turned out to be 5000 nM.
